# Measured values as given in ChEMBL document CHEMBL5154634, “A Modular Synthetic Route Involving N-Aryl-2-nitrosoaniline Intermediates Leads to a New Series of 3-Substituted Halogenated Phenazine Antibacterial Agents” (J Med Chem, 2021).
# Active and inactive are the calls of the source. The calls are words filed in the database; no cut-off is given here.
# How the values were obtained:
# Staphylococcus aureus [1] = test: Antibacterial activity against methicillin-resistant Staphylococcus aureus BAA-1707 assessed as bacterial growth inhibition incubated for 16 hrs by broth microdilution susceptibility test; format: functional
# How it was run: (§1)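 CLSI broth microdilution with 11 twofold dilutions (0.05–50 μM). About 10^5 cells per well from a log-phase culture. DMSO vehicle up to 0.5% v/v. At least three independent experiments.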
# [2] = tested on: Staphylococcus epidermidis; test: Antibacterial activity against Staphylococcus epidermidis ATCC 12228 assessed as bacterial growth inhibition by broth microdilution method; format: functional
# Enterococcus faecium [3] = test: Antibacterial activity against vancomycin-resistant Enterococcus faecium ATCC 700221 assessed as bacterial growth inhibition incubated for 16 hrs by broth microdilution susceptibility test; format: functional
# How it was run: (§2)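 CLSI broth microdilution with 11 twofold dilutions (0.05–50 μM). Medium was LB for the staphylococci and BHI for VRE 700221. About 10^5 cells per well from a log-phase culture. […] DMSO vehicle up to 0.5% v/v. At least three independent experiments.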
# [4] = tested on: Staphylococcus epidermidis; test: Antibacterial activity against methicillin-resistant Staphylococcus epidermidis ATCC 35984 assessed as bacterial growth inhibition incubated for 16 hrs by broth microdilution susceptibility test; format: functional; how it was run: as §1
# Enterococcus faecalis [5] = test: Antibacterial activity against Enterococcus faecalis OG1RF ATCC 47077 assessed as bacterial growth inhibition incubated for 16 hrs by broth microdilution susceptibility test; format: functional
# Staphylococcus aureus [6] = test: Antibacterial activity against methicillin-resistant Staphylococcus aureus BAA-44 assessed as bacterial growth inhibition incubated for 16 hrs by broth microdilution susceptibility test; format: functional; how it was run: as §2
# Staphylococcus aureus [7] = test: Induction of iron starvation in methicillin-resistant Staphylococcus aureus BAA-1707 biofilms assessed as upregulation of MW0695 gene expression at 1 uM incubated for 4 hrs by RT-qPCR analysis; format: functional
# How it was run: (§3)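 MRSA BAA-1707 grown in TSB with 0.5% glucose to OD600 ~0.8–1.0, then biofilms formed 20 h at 37 °C statically in gelatin-coated 24-well plates. Biofilms treated 4 h at 37 °C with compound (1 μM or 1/10 MBEC) or DMSO vehicle. RNA extracted; only RIN ≥7 samples used. One-step SYBR RT-qPCR; ΔCT normalised to ptaA. Three independent experiments.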
# Staphylococcus aureus [8] = test: Antibacterial activity against methicillin-resistant Staphylococcus aureus 156 assessed as bacterial growth inhibition; format: functional
# HeLa = test: Cytotoxicity against human HeLa cells assessed as reduction in cell viability incubated for 24 hrs by LDH release assay; format: toxicity, cell-based
# How it was run: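 HeLa cells in DMEM with 10% FBS, treated at 70–80% confluence with 25, 50 and 100 μM for 24 h. LDH in supernatant measured by 30 min reaction at room temperature, then stop solution and absorbance at 490 nm. Controls: 2% Triton X-100 (maximum), medium only, DMSO vehicle. Three independent experiments.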
# Staphylococcus aureus [9] = test: Antibacterial activity against methicillin-resistant Staphylococcus aureus 147 assessed as bacterial growth inhibition; format: functional
# Staphylococcus aureus [10] = test: Induction of iron starvation in methicillin-resistant Staphylococcus aureus BAA-1707 biofilms assessed as upregulation of isdB gene expression at 1/10XMBEC incubated for 4 hrs by RT-qPCR analysis; format: functional; how it was run: as §3
# [11] = tested on: Mycobacterium tuberculosis; test: Antibacterial activity against Mycobacterium tuberculosis CDC1551 assessed as bacterial growth inhibition incubated for 5 days by luminescence based analysis; format: functional; conditions: CDC1551, 120 h, time 5 day
# How it was run: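 Bioluminescent Mtb-lux CDC1551 reporter grown in Middlebrook 7H9 with 0.05% Tween 80, 10% OADC and kanamycin to OD600 0.4–0.8, then diluted to OD600 0.02. Added to twofold drug dilutions (0.003–200 μM). Incubated 5 days at 37 °C, 5% CO2. Luminescence read against 1% DMSO and 10 μM rifampicin controls to give % growth inhibition. MIC taken from a modified Gompertz fit.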
# Staphylococcus aureus [12] = test: Induction of iron starvation in methicillin-resistant Staphylococcus aureus BAA-1707 biofilms assessed as upregulation of sfaA gene expression at 1/10XMBEC incubated for 4 hrs by RT-qPCR analysis; format: functional; how it was run: as §3
# Staphylococcus aureus [13] = test: Antibacterial activity against methicillin-resistant Staphylococcus aureus 138 assessed as bacterial growth inhibition; format: functional
# Staphylococcus aureus [14] = test: Antibiofilm activity against methicillin-resistant Staphylococcus aureus BAA-1707 biofilms assessed as biofilm eradication incubated for 24 hrs followed by incubation for 24 hrs in fresh medium by Calgary biofilm device assay; format: functional
# How it was run: (§4)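 Calgary biofilm device. Mid-log culture diluted 1000-fold in TSB with 0.5% glucose; biofilms grown on pegs 24 h at 37 °C. Pegs washed and challenged with twofold compound dilutions for 24 h at 37 °C, then moved to fresh medium for 24 h. MBEC is the lowest concentration leaving wells non-turbid. At least three independent experiments.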
# Staphylococcus aureus [15] = test: Induction of iron starvation in methicillin-resistant Staphylococcus aureus BAA-1707 biofilms assessed as upregulation of sbnC gene expression at 1/10XMBEC incubated for 4 hrs by RT-qPCR analysis; format: functional; how it was run: as §3
# Staphylococcus aureus [16] = test: Antibacterial activity against methicillin-resistant Staphylococcus aureus clinical isolate 2 assessed as bacterial growth inhibition; format: functional
# J774 = test: Cytotoxicity against mouse J774 cells assessed as reduction in cell viability […] by Alamar blue assay; format: toxicity, cell-based
# [17] = Dissociation constant, pKa of the compound at 125 uM by UV-vis spectrophotometric analysis; format: physicochemical; conditions: 125 µM
# How it was run: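 Compound at 125 μM final in phosphate buffers (KH₂PO₄/Na₂HPO₄) in 1:1 water/methanol, pH 4.07–9.66; ammonium hydroxide added for pH above 9.80. UV-vis scans 200–800 nm to find λmax of phenol and phenolate forms. Absorbance at each λmax plotted against pH.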
# Staphylococcus aureus [18] = test: Antibiofilm activity against methicillin-resistant Staphylococcus aureus BAA-44 biofilms assessed as biofilm eradication incubated for 24 hrs followed by incubation for 24 hrs in fresh medium by Calgary biofilm device assay; format: functional; how it was run: as §4
# Staphylococcus aureus [19] = test: Induction of iron starvation in methicillin-resistant Staphylococcus aureus BAA-1707 biofilms assessed as upregulation of MW0695 gene expression at 1/10XMBEC incubated for 4 hrs by RT-qPCR analysis; format: functional; how it was run: as §3
# [20] = tested on: Staphylococcus epidermidis; test: Bactericidal activity against methicillin-resistant Staphylococcus epidermidis ATCC 35984 planktonic cells assessed as planktonic eradication incubated for 24 hrs followed by incubation for overnight in fresh medium by Calgary biofilm device assay; format: functional
# How it was run: (§5)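 Calgary biofilm device. Biofilms grown 24 h at 37 °C in TSB with 0.5% glucose, then challenged 24 h with twofold compound dilutions. 20 μL of challenge medium transferred into fresh TSB with 0.5% glucose and incubated overnight at 37 °C. MBC is the concentration with no visible turbidity. At least three independent experiments.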
# Enterococcus faecium [21] = test: Antibiofilm activity against methicillin-resistant vancomycin-resistant Enterococcus faecium ATCC 700221 biofilms assessed as biofilm eradication incubated for 24 hrs followed by incubation for 24 hrs in fresh medium by Calgary biofilm device assay; format: functional; how it was run: as §4
# Staphylococcus aureus [22] = test: Antibacterial activity against methicillin-resistant Staphylococcus aureus 129 assessed as bacterial growth inhibition; format: functional
# Erythrocyte = test: Hemolytic activity against human RBC at 200 uM measured after 1 hr; format: toxicity, cell-based
# How it was run: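 2% hRBCs exposed to compound at 200 μM final, added from DMSO stock, for 1 h at 37 °C. Supernatant OD read at 405 nm. Hemolysis normalized between DMSO (0%) and Triton X (100%); three independent experiments.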
# Enterococcus faecalis [23] = test: Antibiofilm activity against Enterococcus faecalis OG1RF ATCC 47077 biofilms assessed as biofilm eradication incubated for 24 hrs followed by incubation for 24 hrs in fresh medium by Calgary biofilm device assay; format: functional
# How it was run: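 Calgary biofilm device. Biofilms grown 24 h at 37 °C in BHI from mid-log culture diluted 1000-fold. Pegs washed and then challenged 24 h with twofold serial dilutions. Pegs moved to fresh BHI for 24 h recovery. MBEC = lowest concentration leaving no turbidity; at least three independent experiments.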
# HepG2 = test: Cytotoxicity against human HepG2 cells assessed as reduction in cell viability […] by Alamar blue assay; format: toxicity, cell-based
# Staphylococcus aureus [24] = test: Bactericidal activity against methicillin-resistant Staphylococcus aureus BAA-44 planktonic cells assessed as planktonic eradication incubated for 24 hrs followed by incubation for overnight in fresh medium by Calgary biofilm device assay; format: functional; how it was run: as §5
# Enterococcus faecalis [25] = test: Bactericidal activity against […] Enterococcus faecalis OG1RF ATCC 47077 planktonic cells assessed as planktonic eradication incubated for 24 hrs followed by incubation for overnight in fresh medium by Calgary biofilm device assay; format: functional
# How it was run: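 Calgary biofilm device in BHI. Biofilms grown 24 h at 37 °C and challenged 24 h with twofold compound dilutions. Challenge medium subcultured 1:10 into fresh BHI overnight at 37 °C. MBC is the concentration with no turbidity. At least three independent experiments.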
# Enterococcus faecium [26] = test: Bactericidal activity against methicillin-resistant vancomycin-resistant Enterococcus faecium ATCC 700221 planktonic cells assessed as planktonic eradication incubated for 24 hrs followed by incubation for overnight in fresh medium by Calgary biofilm device assay; format: functional; how it was run: as §5
# [27] = tested on: Staphylococcus epidermidis; test: Antibiofilm activity against methicillin-resistant Staphylococcus epidermidis ATCC 35984 biofilms assessed as biofilm eradication incubated for 24 hrs followed by incubation for 24 hrs in fresh medium by Calgary biofilm device assay; format: functional; how it was run: as §4
# Staphylococcus aureus [28] = test: Antibacterial activity against methicillin-resistant Staphylococcus aureus clinical isolate 1 assessed as bacterial growth inhibition; format: functional
# Staphylococcus aureus [29] = test: Induction of iron starvation in methicillin-resistant Staphylococcus aureus BAA-1707 biofilms assessed as upregulation of isdB gene expression at 1 uM incubated for 4 hrs by RT-qPCR analysis; format: functional; how it was run: as §3
# Staphylococcus aureus [30] = test: Induction of iron starvation in methicillin-resistant Staphylococcus aureus BAA-1707 biofilms assessed as upregulation of sbnC gene expression at 1 uM incubated for 4 hrs by RT-qPCR analysis; format: functional; how it was run: as §3
# Staphylococcus aureus [31] = test: Induction of iron starvation in methicillin-resistant Staphylococcus aureus BAA-1707 biofilms assessed as upregulation of sfaA gene expression at 1 uM incubated for 4 hrs by RT-qPCR analysis; format: functional; how it was run: as §3
structure (smiles),measurement,setting,value
Oc1c(Br)ccc2nc3ccccc3nc12,MIC,Staphylococcus aureus [1],3.13 µM
same,MIC,[2],6.25 µM
same,MIC,Enterococcus faecium [3],6.25 µM
same,MIC,[4],3.13 µM
same,MIC,Enterococcus faecalis [5],18.8 µM
same,MIC,Staphylococcus aureus [6],3.13 µM
Oc1c(Br)cc(Br)c2nc3ccccc3nc12,Activity,Staphylococcus aureus [7],Active
same,MIC,Staphylococcus aureus [8],1.25 µM
same,IC50,HeLa,> 100 µM
same,MIC,Staphylococcus aureus [9],1.25 µM
same,Activity,Staphylococcus aureus [10],Active
same,MIC,[11],13.7 µM
same,Activity,Staphylococcus aureus [12],Active
same,MIC,Staphylococcus aureus [13],1.25 µM
same,MBEC,Staphylococcus aureus [14],100 µM
same,Activity,Staphylococcus aureus [15],Active
same,MIC,Staphylococcus aureus [16],1.25 µM
same,IC50,J774,> 100 µM
same,pKa,[17],7.12
same,MBEC,Staphylococcus aureus [18],75 µM
same,Activity,Staphylococcus aureus [19],Active
same,MBC,[20],25 µM
same,MBEC,Enterococcus faecium [21],12.5 µM
same,MIC,Staphylococcus aureus [22],1.25 µM
same,Activity,Erythrocyte,<= 1%
same,MBEC,Enterococcus faecalis [23],>200 µM
same,IC50,HepG2,> 100 µM
same,MBC,Staphylococcus aureus [24],37.5 µM
same,MBC,Enterococcus faecalis [25],25 µM
same,MBC,Enterococcus faecium [26],18.8 µM
same,MBEC,[27],50 µM
same,MIC,[4],2.35 µM
same,MIC,Staphylococcus aureus [28],1.25 µM
same,MIC,Enterococcus faecalis [5],12.5 µM
same,Activity,Staphylococcus aureus [29],Active
same,Activity,Staphylococcus aureus [30],Active
same,Activity,Staphylococcus aureus [31],Active
